Activity, fold change (FC) and inhibition data for one molecule are collected here from ChEMBL document CHEMBL3124841, “Discovery of vinyl sulfones as a novel class of neuroprotective agents toward Parkinson's disease therapy” (J Med Chem, 2014).

The species entered for assay [1] is Mus musculus. Put plainly: Neuroprotection against BH4-induced mouse CATH.a cell death assessed as cell viability at 0.1 uM treated for 20 hrs prior to BH4 challenge for 24 hrs by LDH activity assay. It counts as functional. The method in brief:
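CATH.a cells at 2.4 × 10⁴/well given graded concentrations for 20 h, then 200 μM BH4 for an additional 24 h. Medium LDH activity from NADH oxidation with pyruvate, pH 7.4, read at 340 nm over 5 min. At least duplicate cultures, % untreated control ± SEM, compared against BH4-treated group.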

Assay [2] concerns the target T1, Nuclear factor erythroid 2-related factor 2 (Mus musculus) (UniProt Q60795).
T1 sequence (whole entry): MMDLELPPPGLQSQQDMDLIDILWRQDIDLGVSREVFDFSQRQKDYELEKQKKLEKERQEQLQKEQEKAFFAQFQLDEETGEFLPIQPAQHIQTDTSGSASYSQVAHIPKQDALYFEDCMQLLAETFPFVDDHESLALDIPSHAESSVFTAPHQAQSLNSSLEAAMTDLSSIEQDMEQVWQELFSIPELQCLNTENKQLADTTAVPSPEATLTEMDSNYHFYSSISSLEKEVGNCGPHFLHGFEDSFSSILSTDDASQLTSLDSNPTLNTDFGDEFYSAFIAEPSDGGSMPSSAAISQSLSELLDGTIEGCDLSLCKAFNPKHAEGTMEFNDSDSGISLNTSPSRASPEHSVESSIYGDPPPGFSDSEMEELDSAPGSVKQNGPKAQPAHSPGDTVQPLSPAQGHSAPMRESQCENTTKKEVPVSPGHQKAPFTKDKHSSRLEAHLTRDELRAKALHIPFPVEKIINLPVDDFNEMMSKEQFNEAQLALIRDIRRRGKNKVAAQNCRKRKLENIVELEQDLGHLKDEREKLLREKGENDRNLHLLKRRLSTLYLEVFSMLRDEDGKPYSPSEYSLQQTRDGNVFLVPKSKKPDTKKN
Put plainly: Activation of Nrf2 in mouse CATH.a cells assessed as increase in total Nrf2 protein level at 1 uM after 24 hrs by western blot analysis. In kind it is cell-based. The method in brief:
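CATH.a cells (RPMI 1640, 8% horse serum, 4% FBS, 37 °C, 5% CO2) exposed to various concentrations for 24 h. Whole-cell lysate in RIPA buffer with protease inhibitors, 10% SDS-PAGE, Nrf2 immunoblot, chemiluminescence, densitometry normalized to β-actin. At least duplicate cultures, averaged, fold of untreated control ± SEM.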

The target in assay [3] is T1, Nuclear factor erythroid 2-related factor 2 (Mus musculus). Put plainly: Induction of Nrf2-dependent GCLM gene expression in mouse CATH.a cells at 2 uM after 6 hrs by RT-PCR analysis relative to control. It counts as cell-based. The method in brief:
(§1)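 CATH.a cells grown in RPMI 1640 with 8% horse serum and 4% FBS, exposed to graded concentrations for 6 h. mRNA analysed by RT-PCR with gene-specific primers, products run on 1% agarose gel, band densitometry normalized to GAPDH. At least duplicate cultures; fold induction versus untreated control ± SEM.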

In assay [4] the test system is Mus musculus. Put plainly: Inhibition of motor deficits in MPTP-induced C57Bl/6 mouse parkinson's disease model assessed as improvement in postural balance at 10 mg/kg/day, po for 3 days administered first dose at 24 hrs prior to first injection of 4X 20 mg/kg, ip MPTP challenge measured 6 days after last MPTP injection by hind-limb test. It counts as functional, organism-based. The method in brief: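 C57Bl/6 males (n = 10/group), 10 mg/kg/day po for 3 days in N-methyl-2-pyrrolidone/20% Tween 80 saline. MPTP 4 × 20 mg/kg ip at 2 h intervals, begun 24 h after first dose. Six days after last MPTP injection, mice suspended by tail and hindlimb position scored 0−4. Mean ± SEM.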

The subject of assay [5] is Mus musculus. Put plainly: Inhibition of motor deficits in MPTP-induced C57Bl/6 mouse parkinson's disease model assessed as number of successful steps taken on the apparatus at 10 mg/kg/day, po for 3 days administered first dose at 24 hrs prior to first injection of 4X 20 mg/kg, ip MPTP challenge by vertical grid test (reference value: 75.4 +/-6.2%). It counts as functional. Also on record: scale not given: the % may be the effect or the level left.

Assay [6] concerns the target T1, Nuclear factor erythroid 2-related factor 2 (Mus musculus). Put plainly: Induction of Nrf2-dependent NQO1 protein expression in mouse CATH.a cells at 10 uM after 24 hrs by western blot analysis relative to control. It counts as cell-based. The method in brief:
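Cells (CATH.a) exposed to graded concentrations for 24 h, lysed in RIPA buffer with protease inhibitors. Equal protein separated on 10% SDS gel, blotted; primary antibodies overnight at 4 °C, HRP secondary, chemiluminescence. Densitometry normalized to β-actin. At least duplicate cultures, fold of untreated control ± SEM.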

For assay [7] the target is unchanged. Put plainly: Induction of Nrf2-dependent NQO1 gene expression in mouse CATH.a cells at 10 uM after 6 hrs by RT-PCR analysis relative to control. In kind it is cell-based. The method in brief: as §1

The source made the active and inactive calls. The calls are words filed in the database; no cut-off is given here.

With `COc1ccccc1S(=O)(=O)/C=C/c1ccccc1Cl`, the outcome (in the assay filed under Mus musculus [1]; in assay [2]) was Active. In addition, the fold change (FC) in assay [3] was 1.43; in assay [6] it was 4.43; in assay [7], 5.67. In addition, in the assay on Mus musculus [4], the inhibition entry was “Active”. Further, the Activity in the assay with Mus musculus [5] was 96.9%.
